Activity calls are given as the source filed them. No rule for the calls is given here.
Target: Metabotropic glutamate receptor 3 (Rattus norvegicus) (UniProt P31422)
Assay: mGlu3 modulation of glutamate calcium response, selectivity assay for mGlu5 silent allosteric modulator project, cell-based, rat, TRex293, Galpha15, Fluo4 calcium (AID 652202)
Settings: TRex293 rmGlu3+Galpha15, Fluo4 calcium mobilization
Procedure, shortened: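 Material: TRex293 cells with rat mGlu3 and Galpha15; reagent: glutamate, 10 nM–1 mM; dosing: compound at 10 µM, 1% DMSO; incubation: Fluo4-AM loading 60 min at 37 °C, glutamate added at 80 s; detection: calcium mobilization via Fluo4-AM fluorescence, dye at 1 µM; read-out basis: modulation of glutamate concentration-response by compound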

Chain of Metabotropic glutamate receptor 3 (Rattus norvegicus) (P31422 whole entry, looked up): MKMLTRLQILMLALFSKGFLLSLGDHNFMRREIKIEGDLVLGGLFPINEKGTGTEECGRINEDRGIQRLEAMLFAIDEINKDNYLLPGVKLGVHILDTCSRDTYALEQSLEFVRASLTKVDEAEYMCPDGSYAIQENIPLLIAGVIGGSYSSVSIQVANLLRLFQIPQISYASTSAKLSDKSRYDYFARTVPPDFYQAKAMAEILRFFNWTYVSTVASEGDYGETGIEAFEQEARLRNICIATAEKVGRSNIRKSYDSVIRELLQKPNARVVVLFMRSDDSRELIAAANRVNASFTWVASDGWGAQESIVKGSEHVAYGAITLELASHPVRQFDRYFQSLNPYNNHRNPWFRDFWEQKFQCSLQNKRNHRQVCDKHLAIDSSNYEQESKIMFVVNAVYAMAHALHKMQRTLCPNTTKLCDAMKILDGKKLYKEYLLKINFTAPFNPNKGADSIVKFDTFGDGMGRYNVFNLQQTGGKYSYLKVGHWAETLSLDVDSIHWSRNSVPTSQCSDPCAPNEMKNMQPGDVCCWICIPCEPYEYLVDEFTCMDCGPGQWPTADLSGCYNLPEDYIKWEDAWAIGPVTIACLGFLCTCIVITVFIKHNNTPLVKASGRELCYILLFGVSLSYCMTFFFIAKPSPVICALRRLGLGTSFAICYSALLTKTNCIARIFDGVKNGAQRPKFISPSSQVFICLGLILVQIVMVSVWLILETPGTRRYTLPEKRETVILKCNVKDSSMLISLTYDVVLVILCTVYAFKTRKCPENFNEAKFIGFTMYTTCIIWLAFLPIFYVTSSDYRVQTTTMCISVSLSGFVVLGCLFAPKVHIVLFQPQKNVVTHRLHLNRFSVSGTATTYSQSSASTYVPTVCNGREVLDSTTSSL

Question: `O=C(c1ccc(C#Cc2cccc(F)c2)cn1)N1CC2CC2C1` (stereo unspecified) was tested. Which “glutamate EC50 in presence of 10 uM compound” value did it give?
Answer: Its value is “inactive”.

From PubChem BioAssay AID652202 (Vanderbilt Specialized Chemistry Center, 2013)
